These results are taken from ChEMBL document CHEMBL1147382, “Cytotoxic constituents from Hyptis verticillata” (J Nat Prod, 1993).

Values after ≈ are worked out from the molar mass of the structure shown. A value given as a limit tells only on which side of the number the result lay.

In general, LC50 refers to the concentration lethal to half of the exposed cells or organisms. Read a low LC50 as greater toxicity.

System in one data set: not listed separately
Put plainly: Antimitotic activity in rat ASK cells assessed as reversal of astrocyte formation at 20 ug/mL. In kind it is functional.
Conditions: not given
Summed up:
(§1)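 Cultured rat glioma (ASK) cells were used, following Swanson et al. The antimitotic read-out was the dose giving 100% reversal of astrocyte conversion. Pure lignans were tested across a range of concentrations.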
Regarding `COc1cc([C@@H]2c3cc4c(cc3C[C@H]3COC(=O)[C@H]32)OCO4)cc(OC)c1OC` [DEOXYPICROPODOPHYLLIN], the Activity came out at 100%.
In the case of `COc1cc([C@@H]2c3cc4c(cc3[C@H](O)[C@H]3COC(=O)[C@H]23)OCO4)cc(OC)c1OC` [PODOFILOX], the Activity is given as 100%.

For another data set, the system named is P388. The data set is described as follows: Cytotoxicity in mouse P388 cells. Type of data set: functional. As to conditions: read-out: ED50 (the source's name).
As for `COc1cc([C@@H]2c3cc4c(cc3C[C@H]3COC(=O)[C@H]32)OCO4)cc(OC)c1OC` [DEOXYPICROPODOPHYLLIN], the EC50 worked out at 0.1 µg/mL (≈ 0.251 µM).
Turning to `COc1cc([C@@H]2c3cc4c(cc3[C@H](O)[C@H]3COC(=O)[C@H]23)OCO4)cc(OC)c1OC` [PODOFILOX], the EC50 is 0.003 µg/mL (≈ 0.00724 µM).

System in a further data set: not listed separately
Put plainly: Cytotoxicity against human KBV1 cells. In kind it is functional. The settings on record: KB-V1, read-out: ED50 (the source's name).
`COc1cc([C@@H]2c3cc4c(cc3C[C@H]3COC(=O)[C@H]32)OCO4)cc(OC)c1OC` [DEOXYPICROPODOPHYLLIN]: the EC50 stood at 0.7 µg/mL (≈ 1.76 µM).
Consider `COc1cc([C@@H]2c3cc4c(cc3[C@H](O)[C@H]3COC(=O)[C@H]23)OCO4)cc(OC)c1OC` [PODOFILOX], for which the EC50 worked out at 0.06 µg/mL (≈ 0.145 µM).

System in a further data set: not listed separately
Put plainly: Cytotoxicity against human BC1 cells. As to conditions: read-out: ED50 (the source's name). Type of data set: functional.
In the case of `COc1cc([C@@H]2c3cc4c(cc3C[C@H]3COC(=O)[C@H]32)OCO4)cc(OC)c1OC` [DEOXYPICROPODOPHYLLIN], the EC50 is 2.1 µg/mL (≈ 5.27 µM).
Still for that read-out and setting: next, `COc1cc([C@@H]2c3cc4c(cc3[C@H](O)[C@H]3COC(=O)[C@H]23)OCO4)cc(OC)c1OC` [PODOFILOX]: 0.03 µg/mL (≈ 0.0724 µM).

System in a further data set: not listed separately
Put plainly: Antimitotic activity in rat ASK cells assessed as reversal of astrocyte formation at 100 ug/mL. In kind it is functional.
Conditions: not given
Put shortly: as §1
Regarding `COc1cc([C@@H]2c3cc4c(cc3C[C@H]3COC(=O)[C@H]32)OCO4)cc(OC)c1OC` [DEOXYPICROPODOPHYLLIN], the Activity amounted to 100%.
On the same count and under the same terms, to `COc1cc([C@@H]2c3cc4c(cc3[C@H](O)[C@H]3COC(=O)[C@H]23)OCO4)cc(OC)c1OC` [PODOFILOX] belongs 100%.

System in a further data set: not listed separately
The data set is described as follows: Toxicity in brine shrimp. In kind it is organism-based. The settings on record: artemia, in vivo.
In turn, `COc1cc([C@@H]2c3cc4c(cc3C[C@H]3COC(=O)[C@H]32)OCO4)cc(OC)c1OC` [DEOXYPICROPODOPHYLLIN] registered an LC50 of 142 µg/mL (≈ 355 µM).
As to `COc1cc([C@@H]2c3cc4c(cc3[C@H](O)[C@H]3COC(=O)[C@H]23)OCO4)cc(OC)c1OC` [PODOFILOX], the median lethal concentration (LC50) came to 0.2 µg/mL (≈ 0.483 µM).

System in another data set: not listed separately
Put plainly: Antimitotic activity in rat ASK cells assessed as reversal of astrocyte formation at 0.0064 ug/mL. Type of data set: functional.
Conditions: not given
Summed up: as §1
Take `COc1cc([C@@H]2c3cc4c(cc3C[C@H]3COC(=O)[C@H]32)OCO4)cc(OC)c1OC` [DEOXYPICROPODOPHYLLIN]: the Activity was 0%.
On the same count and under the same terms, next, `COc1cc([C@@H]2c3cc4c(cc3[C@H](O)[C@H]3COC(=O)[C@H]23)OCO4)cc(OC)c1OC` [PODOFILOX]: 0%.

Another data set deals with HT. Put plainly: Cytotoxicity against human HT cells. Type of data set: functional. The settings on record: read-out: ED50 (the source's name).
As for `COc1cc([C@@H]2c3cc4c(cc3C[C@H]3COC(=O)[C@H]32)OCO4)cc(OC)c1OC` [DEOXYPICROPODOPHYLLIN], the EC50 amounted to 0.2 µg/mL (≈ 0.502 µM).
Still for that read-out and setting: to `COc1cc([C@@H]2c3cc4c(cc3[C@H](O)[C@H]3COC(=O)[C@H]23)OCO4)cc(OC)c1OC` [PODOFILOX] belongs 0.003 µg/mL (≈ 0.00724 µM).

Another data set deals with Col2. The data set is described as follows: Cytotoxicity against human Col2 cells. The settings on record: read-out: ED50 (the source's name). In kind it is functional.
In the case of `COc1cc([C@@H]2c3cc4c(cc3C[C@H]3COC(=O)[C@H]32)OCO4)cc(OC)c1OC` [DEOXYPICROPODOPHYLLIN], the EC50 came to 0.3 µg/mL (≈ 0.753 µM).
Still for that read-out and setting: to `COc1cc([C@@H]2c3cc4c(cc3[C@H](O)[C@H]3COC(=O)[C@H]23)OCO4)cc(OC)c1OC` [PODOFILOX] belongs 0.005 µg/mL (≈ 0.0121 µM).

System in the next data set: not listed separately
Put plainly: Cytotoxicity against human U373 cells. The settings on record: U373 MG, read-out: ED50 (the source's name). In kind it is functional, U-373MG ATCC.
Consider `COc1cc([C@@H]2c3cc4c(cc3C[C@H]3COC(=O)[C@H]32)OCO4)cc(OC)c1OC` [DEOXYPICROPODOPHYLLIN], for which the EC50 was 0.1 µg/mL (≈ 0.251 µM).
Consider `COc1cc([C@@H]2c3cc4c(cc3[C@H](O)[C@H]3COC(=O)[C@H]23)OCO4)cc(OC)c1OC` [PODOFILOX], for which the EC50 was 0.004 µg/mL (≈ 0.00965 µM).

Another data set concerns ZR-75-1. The data set is described as follows: Cytotoxicity against human ZR-75-1 cells. As to conditions: read-out: ED50 (the source's name). Type of data set: functional.
Turning to `COc1cc([C@@H]2c3cc4c(cc3C[C@H]3COC(=O)[C@H]32)OCO4)cc(OC)c1OC` [DEOXYPICROPODOPHYLLIN], the EC50 was found to be 0.6 µg/mL (≈ 1.51 µM).
As to `COc1cc([C@@H]2c3cc4c(cc3[C@H](O)[C@H]3COC(=O)[C@H]23)OCO4)cc(OC)c1OC` [PODOFILOX], the EC50 was 0.4 µg/mL (≈ 0.965 µM).

System in a further data set: not listed separately
Put plainly: Antimitotic activity in rat ASK cells assessed as reversal of astrocyte formation at 0.16 ug/mL. In kind it is functional.
Conditions: not given
Put shortly:
as §1
With `COc1cc([C@@H]2c3cc4c(cc3C[C@H]3COC(=O)[C@H]32)OCO4)cc(OC)c1OC` [DEOXYPICROPODOPHYLLIN], the Activity is on record as 0%.
On the same count and under the same terms, next, `COc1cc([C@@H]2c3cc4c(cc3[C@H](O)[C@H]3COC(=O)[C@H]23)OCO4)cc(OC)c1OC` [PODOFILOX]: 100%.

The next data set has as its system LNCaP. The data set is described as follows: Cytotoxicity against human LNCAP cells. In kind it is functional. The settings on record: read-out: ED50 (the source's name).
As for `COc1cc([C@@H]2c3cc4c(cc3C[C@H]3COC(=O)[C@H]32)OCO4)cc(OC)c1OC` [DEOXYPICROPODOPHYLLIN], the EC50 came to 0.2 µg/mL (≈ 0.502 µM).
Same read-out and setting: next, `COc1cc([C@@H]2c3cc4c(cc3[C@H](O)[C@H]3COC(=O)[C@H]23)OCO4)cc(OC)c1OC` [PODOFILOX]: 0.04 µg/mL (≈ 0.0965 µM).

System in another data set: not listed separately
The data set is described as follows: Antimitotic activity in rat ASK cells assessed as reversal of astrocyte formation at 0.8 ug/mL.
Conditions: not given
In kind it is functional. Summed up: as §1
Take `COc1cc([C@@H]2c3cc4c(cc3C[C@H]3COC(=O)[C@H]32)OCO4)cc(OC)c1OC` [DEOXYPICROPODOPHYLLIN]: the Activity stood at 100%.
`COc1cc([C@@H]2c3cc4c(cc3[C@H](O)[C@H]3COC(=O)[C@H]23)OCO4)cc(OC)c1OC` [PODOFILOX]: the Activity amounted to 100%.

Another data set relates to KB. Put plainly: Cytotoxicity against human KB cells. The settings on record: read-out: ED50 (the source's name). Type of data set: functional.
`COc1cc([C@@H]2c3cc4c(cc3C[C@H]3COC(=O)[C@H]32)OCO4)cc(OC)c1OC` [DEOXYPICROPODOPHYLLIN]: the EC50 was determined as 0.1 µg/mL (≈ 0.251 µM).
`COc1cc([C@@H]2c3cc4c(cc3[C@H](O)[C@H]3COC(=O)[C@H]23)OCO4)cc(OC)c1OC` [PODOFILOX]: the EC50 stood at 0.08 µg/mL (≈ 0.193 µM).

Another data set concerns Lu1. The data set is described as follows: Cytotoxicity against human Lu1 cells. Type of data set: functional. The settings on record: read-out: ED50 (the source's name).
Take `COc1cc([C@@H]2c3cc4c(cc3C[C@H]3COC(=O)[C@H]32)OCO4)cc(OC)c1OC` [DEOXYPICROPODOPHYLLIN]: the EC50 came out at 0.09 µg/mL (≈ 0.226 µM).
On the same count and under the same terms, to `COc1cc([C@@H]2c3cc4c(cc3[C@H](O)[C@H]3COC(=O)[C@H]23)OCO4)cc(OC)c1OC` [PODOFILOX] belongs 0.008 µg/mL (≈ 0.0193 µM).

System in the next data set: not listed separately
The data set is described as follows: Antimitotic activity in rat ASK cells assessed as reversal of astrocyte formation at 4 ug/mL. Type of data set: functional.
Conditions: not given
Put shortly:
as §1
Take `COc1cc([C@@H]2c3cc4c(cc3C[C@H]3COC(=O)[C@H]32)OCO4)cc(OC)c1OC` [DEOXYPICROPODOPHYLLIN]: the Activity came out at 100%.
Still for that read-out and setting: next, `COc1cc([C@@H]2c3cc4c(cc3[C@H](O)[C@H]3COC(=O)[C@H]23)OCO4)cc(OC)c1OC` [PODOFILOX]: 100%.

The subject of the next data set is A-431. The data set is described as follows: Cytotoxicity against human A431 cells. In kind it is functional. As to conditions: read-out: ED50 (the source's name).
As for `COc1cc([C@@H]2c3cc4c(cc3C[C@H]3COC(=O)[C@H]32)OCO4)cc(OC)c1OC` [DEOXYPICROPODOPHYLLIN], the EC50 was over 20 µg/mL.
The same measure, in the same setting: next, `COc1cc([C@@H]2c3cc4c(cc3[C@H](O)[C@H]3COC(=O)[C@H]23)OCO4)cc(OC)c1OC` [PODOFILOX]: 0.03 µg/mL (≈ 0.0724 µM).

System in a further data set: not listed separately
Put plainly: Antimitotic activity in rat ASK cells assessed as reversal of astrocyte formation at 0.032 ug/mL.
Conditions: not given
Type of data set: functional. Summed up:
as §1
For the molecule `COc1cc([C@@H]2c3cc4c(cc3C[C@H]3COC(=O)[C@H]32)OCO4)cc(OC)c1OC` [DEOXYPICROPODOPHYLLIN], the Activity turned out to be 0%.
For `COc1cc([C@@H]2c3cc4c(cc3[C@H](O)[C@H]3COC(=O)[C@H]23)OCO4)cc(OC)c1OC` [PODOFILOX], the Activity is recorded as 100%.
